Laboratory results published in ChEMBL document CHEMBL4725354 (J Med Chem, 2020).
pIC50: −log10 of the molar value. The source made the active and inactive calls. The calls are words filed in the database; no cut-off is given here.

Key:
[1] = Effect on total ABCG2 in MDCK2 cells at 0.5 uM after 4 to 7 days by Western blot analysis; type: ADME, cell-based, Canis lupus familiaris; details: dog, mdck-ii, time 4-7 day
Method in brief: (§1)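 ABCG2-GFP MDCK II cells seeded in T25 flasks (86,000 for 4 days, 17,200 for 7 days). Exposed to modulator (10 nM) and/or SN-38 (0.5 µM) for 4 or 7 days. 15 µg protein run on stain-free 10% SDS-PAGE and transferred to PVDF. Probed with BXP-21 (1:200, overnight, 4 °C) and HRP secondary, ECL detection. Bands normalised to total protein and to the untreated control; one-sample t-test.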

MDCK-II [2] = experiment: Cytotoxicity against MDCK2 cells over expressing human ABCG2 assessed as reduction in cell viability at 0.5 uM by after 3 days by MTT assay; type: functional, cell-based; details: Canis lupus familiaris, time 3.0 day
[3] = Up regulation of ABCG2 in MDCK2 cells at 0.5 uM after 4 days by Western blot analysis; type: functional, Canis lupus familiaris, MDCK-II; details: time 4 day; method in brief: as §1
[4] = Up regulation of ABCG2 in MDCK2 cells at 0.5 uM after 7 days by Western blot analysis; type: functional, Canis lupus familiaris, MDCK-II; details: time 7 day; method in brief: as §1
[5] = Cytotoxicity against human A2780/ADR cells over expressing ABCB1 assessed as reduction in cell viability after 72 hrs by MTT assay; type: ADME, cell-based; details: A2780/ADR cells overexpressing ABCB1
Method in brief: (§2)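 MTT viability assay. Compound dilutions in culture medium (3.2 to 1000 µM as prepared). About 2,000 cells per well, 72 h at 37 °C, 5% CO2. Culture medium set as 100% and 10% DMSO as 0% viability. MTT added for 1 h, formazan dissolved in DMSO, absorbance read at 570 nm with 690 nm background. GI50 from nonlinear regression of absorbance vs log concentration; at least three independent experiments, duplicates, mean ± SEM.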

[6] = Cytotoxicity against MDCK2 cells over expressing human ABCG2 assessed as reduction in cell viability after 72 hrs by MTT assay; type: ADME, cell-based, Canis lupus familiaris, MDCK-II; details: dog, MDCK2 cells overexpressing human ABCG2; method in brief: as §2
[7] = target: ATP-dependent translocase ABCB1 (Homo sapiens, UniProt P08183); experiment: Inhibition of human ABCB1 expressed in A2780/ADR cells preincubated for 30 mins followed by calcein AM addition and measured every 60 secs for 60 mins by fluorescence assay; type: cell-based
ATP-dependent translocase ABCB1, sequence (P08183 whole entry): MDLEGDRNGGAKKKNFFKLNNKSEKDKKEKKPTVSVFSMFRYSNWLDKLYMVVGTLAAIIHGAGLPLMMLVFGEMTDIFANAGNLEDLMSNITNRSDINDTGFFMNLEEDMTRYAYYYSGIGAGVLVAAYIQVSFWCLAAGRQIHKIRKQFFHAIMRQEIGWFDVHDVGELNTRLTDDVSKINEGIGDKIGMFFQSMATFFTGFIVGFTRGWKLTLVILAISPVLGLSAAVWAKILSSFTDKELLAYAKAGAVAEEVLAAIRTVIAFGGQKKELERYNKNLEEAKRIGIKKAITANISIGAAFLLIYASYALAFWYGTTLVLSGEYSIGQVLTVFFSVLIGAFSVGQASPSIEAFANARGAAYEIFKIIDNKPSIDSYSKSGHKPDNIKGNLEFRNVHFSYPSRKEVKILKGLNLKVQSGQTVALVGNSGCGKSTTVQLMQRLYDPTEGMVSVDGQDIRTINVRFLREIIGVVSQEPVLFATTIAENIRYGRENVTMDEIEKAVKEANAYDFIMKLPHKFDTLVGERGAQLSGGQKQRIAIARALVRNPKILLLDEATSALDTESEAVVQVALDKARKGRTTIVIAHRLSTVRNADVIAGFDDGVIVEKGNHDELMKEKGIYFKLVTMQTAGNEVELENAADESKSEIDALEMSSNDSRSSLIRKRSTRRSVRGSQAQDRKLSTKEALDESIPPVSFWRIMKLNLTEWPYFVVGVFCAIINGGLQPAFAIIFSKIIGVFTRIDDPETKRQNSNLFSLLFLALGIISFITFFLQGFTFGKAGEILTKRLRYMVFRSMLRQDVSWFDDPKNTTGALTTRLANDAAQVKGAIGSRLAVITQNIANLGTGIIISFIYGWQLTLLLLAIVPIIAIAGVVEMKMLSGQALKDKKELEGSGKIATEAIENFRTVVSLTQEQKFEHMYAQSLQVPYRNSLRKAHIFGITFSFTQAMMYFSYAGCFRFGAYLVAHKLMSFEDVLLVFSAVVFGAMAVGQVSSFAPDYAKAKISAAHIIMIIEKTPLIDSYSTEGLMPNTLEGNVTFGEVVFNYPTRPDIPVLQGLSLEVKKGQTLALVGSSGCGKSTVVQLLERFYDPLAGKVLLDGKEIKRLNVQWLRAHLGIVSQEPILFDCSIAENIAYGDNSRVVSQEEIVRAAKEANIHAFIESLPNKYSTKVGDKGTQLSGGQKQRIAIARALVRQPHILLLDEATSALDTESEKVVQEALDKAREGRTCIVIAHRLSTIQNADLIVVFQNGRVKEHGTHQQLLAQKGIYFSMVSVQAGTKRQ
Method in brief: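 ABCB1 in A2780/ADR cells (kept resistant by one passage in 1 µM doxorubicin every 10 passages). 30,000 cells per well in Krebs-HEPES buffer, preincubated 30 min at 37 °C with inhibitor. Calcein AM added from a 3.125 µM solution. Fluorescence (ex 485, em 520 nm) read every 60 s for 60 min. Initial linear slopes vs log concentration fitted to give IC50.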

MDCK-II [8] = experiment: Cytotoxicity against MDCK2 cells assessed as reduction in cell viability at 10 uM after 72 hrs by MTT assay; type: cell-based, Canis lupus familiaris; details: dog
Method in brief: (§3)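 Single-concentration screen at 10 µM in MDCK II BCRP and parental MDCK II cells. MTT assay, 72 h at 37 °C, 5% CO2. Viability referenced to culture medium (100%) and 10% DMSO (0%). Mean ± SEM of at least three independent experiments with duplicates.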

[9] = target: T1, Broad substrate specificity ATP-binding cassette transporter ABCG2 (Homo sapiens, UniProt Q9UNQ0); experiment: Inhibition of human ABCG2 expressed in MDCK2 cells co-expressing GFP preincubated for 15 mins followed by pheophorbideA addition and measured after 2 hrs by flow cytometric analysis; type: cell-based, MDCK-II
T1 sequence (Q9UNQ0 whole entry): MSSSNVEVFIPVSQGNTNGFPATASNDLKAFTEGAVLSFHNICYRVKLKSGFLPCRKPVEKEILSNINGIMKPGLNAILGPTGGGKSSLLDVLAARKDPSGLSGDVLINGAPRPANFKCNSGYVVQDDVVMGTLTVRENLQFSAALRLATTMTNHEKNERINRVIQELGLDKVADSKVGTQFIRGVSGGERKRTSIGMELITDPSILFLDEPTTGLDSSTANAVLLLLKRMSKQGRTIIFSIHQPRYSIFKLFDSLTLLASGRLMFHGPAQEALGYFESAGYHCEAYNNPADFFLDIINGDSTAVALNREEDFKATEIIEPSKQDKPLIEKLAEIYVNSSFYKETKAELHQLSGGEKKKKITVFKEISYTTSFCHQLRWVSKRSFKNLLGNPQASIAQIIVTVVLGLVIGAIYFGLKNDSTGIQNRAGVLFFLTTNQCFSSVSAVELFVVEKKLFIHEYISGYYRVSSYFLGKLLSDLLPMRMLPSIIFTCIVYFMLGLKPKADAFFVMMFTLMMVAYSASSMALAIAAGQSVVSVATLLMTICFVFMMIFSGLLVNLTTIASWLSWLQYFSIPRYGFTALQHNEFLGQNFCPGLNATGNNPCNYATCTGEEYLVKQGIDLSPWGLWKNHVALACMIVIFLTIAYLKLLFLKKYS
Method in brief: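 Pheophorbide A added to 0.5 µM final and incubated 2 h. Read by flow cytometry (ex 488, em 695/50 nm); GFP expression checked at 525/30 nm. IC50 from 3- or 4-parameter logistic fit.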

ABCC1 = experiment: Therapeutic ratio of GI50 for Growth inhibition of MDCK2 cells over expressing human ABCC1 to IC50 for inhibition of human ABCC1 expressed in MDCK2 cells preincubated for 30 mins followed by calcein AM addition and measured every 60 secs for 60 mins by fluorescence assay; details: dog, MDCK2 cells overexpressing human ABCC1, probe calcein AM
[10] = Cytotoxicity against MDCK cells over expressing ABCC1 assessed as reduction in cell viability after 72 hrs by MTT assay; type: ADME, cell-based, Canis lupus familiaris, MDCK-II; details: dog, MDCK cells overexpressing ABCC1; method in brief: as §2
[11] = Cytotoxicity against MDCK2 cells assessed as reduction in cell viability after 72 hrs by MTT assay; type: cell-based, Canis lupus familiaris, MDCK-II; details: dog; method in brief: as §2
ABCG2 [12] = experiment: Therapeutic ratio of GI50 for growth inhibition of MDCK2 cells over expressing human ABCG2 to IC50 for inhibition of human ABCG2 expressed in MDCK2 cells co-expressing GFP; details: dog, MDCK2 cells overexpressing human ABCG2
[13] = Cytotoxicity against human A2780 cells assessed as reduction in cell viability after 72 hrs by MTT assay
ABCB1 = experiment: Therapeutic ratio of GI50 for Growth inhibition of A2780/ADR cells over expressing human ABCB1 to IC50 for inhibition of human ABCB1 expressed in A2780/ADR cells preincubated for 30 mins followed by calcein AM addition and measured every 60 secs for 60 mins by fluorescence assay; details: A2780/ADR cells overexpressing human ABCB1, probe calcein AM
MDCK-II [14] = experiment: Cytotoxicity against MDCK2 cells over expressing human ABCG2 at 10 uM assessed as reduction in cell viability after 72 hrs by MTT assay; type: ADME, cell-based, Canis lupus familiaris; details: dog; method in brief: as §3
ABCG2 [15] = target: T2, ABCG2 (Homo sapiens, UniProt Q9UNQ0); experiment: Inhibition of human ABCG2 expressed in MDCK2 cells co-expressing GFP preincubated for 15 mins followed by pheophorbideA addition and measured after 2 hrs by flow cytometric analysis relative to control; type: cell-based, MDCK-II; details: probe pheophorbide A, read-out: Imax
T2 sequence (Q9UNQ0 whole entry): T1 sequence (Q9UNQ0 whole entry)

| pIC50 [7] | pIC50 [9] | Emax at 2 h (ABCG2 [15]) [%] | SMILES | Activity [1] | Activity (MDCK-II [2]) | fold change (FC) [3] | fold change (FC) [4] | GI50 at 72 h [5] [µM] | GI50 at 72 h [6] [µM] | Activity (MDCK-II [8]) | selectivity ratio (ABCC1) | GI50 at 72 h [10] [µM] | GI50 at 72 h [11] [µM] | selectivity ratio (ABCG2 [12]) | GI50 at 72 h [13] [µM] | selectivity ratio (ABCB1) | Activity (MDCK-II [14]) |
| --- | --- | --- | --- | --- | --- | --- | --- | --- | --- | --- | --- | --- | --- | --- | --- | --- | --- |
| – | – | – | CCc1c2c(nc3ccc(O)cc13)-c1cc3c(c(=O)n1C2)COC(=O)C3(O)CC (configuration not stated) | Non-Toxic | inactive | 2 | 5 | – | – | – | – | – | – | – | – | – | – |
| 5.29 | 6.82 | 79 | Cc1cc(Nc2ccc3ncccc3c2)nc(-c2ccccc2)n1 | – | – | – | – | 28.9 | 42.1 | Non-Toxic | 4.9 | 35.4 | 38.4 | 279 | 22.6 | 5.6 | Non-Toxic |
